Results as given in ChEMBL document CHEMBL1148785, “Second generation tetrahydroquinoline-based protein farnesyltransferase inhibitors as antimalarials” (J Med Chem, 2007).

Tests used:
Plasmodium falciparum [1] = assay: Inhibition of Plasmodium falciparum protein farnesyltransferase at 50 nM by scintillation proximity assay
Plasmodium falciparum [2] = assay: Inhibition of Plasmodium falciparum protein farnesyltransferase at 5 nM by scintillation proximity assay
Plasmodium falciparum [3] = assay: Inhibition of Plasmodium falciparum protein farnesyltransferase at 0.5 nM by scintillation proximity assay
Plasmodium falciparum [4] = assay: Antimalarial activity against Plasmodium falciparum 3D7; format: functional; conditions: Plasmodium falciparum, 3D7; read-out: ED50 (the source's name)
Outline: (§1)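 Asynchronous culture in type A+ erythrocytes at 0.5% parasitemia and 0.5% hematocrit, grown in RPMI-1640 with 20% heat-inactivated human A+ plasma. Compound was serially diluted from a top final 5 µM, with DMSO vehicle as 100% growth. Plates ran 48 h at 37 °C under 5% CO2/5% O2/90% N2, then [3H]-hypoxanthine (0.3 µCi) for 24 h. Filter-harvested counts were corrected for the uninfected-RBC background. ED50 by linear regression; duplicates averaged.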

Plasmodium falciparum [5] = assay: Antimalarial activity against Plasmodium falciparum K1; format: functional; conditions: Plasmodium falciparum, K1; read-out: ED50 (the source's name); outline: as §1

Row | Compound | inhibition (Plasmodium falciparum [1]) [%] | inhibition (Plasmodium falciparum [2]) [%] | inhibition (Plasmodium falciparum [3]) [%] | EC50 (Plasmodium falciparum [4]) [nM] | EC50 (Plasmodium falciparum [5]) [nM]
1 | Cn1cnc(S(=O)(=O)N(Cc2ccc(C(F)(F)F)o2)C2Cc3cc(C#N)ccc3N(Cc3cncn3C)C2)c1 (stereo not given) | 97 | 96 | 54 | 78 | 75
2 | Cn1cncc1CN1CC(N(CC(=O)NC(C)(C)C)S(=O)(=O)CCN)Cc2cc(C#N)ccc21 (stereo not given) | 11 | 10 | 5 | > 5000 | > 5000
3 | Cn1cncc1CN1CC(N(Cc2ccc(S(C)(=O)=O)cc2)S(=O)(=O)c2cncn2C)Cc2cc(C#N)ccc21 (stereo not given) | 100 | 100 | 84 | < 20 | < 20
4 | Cc1cc(=O)n(CCCCN(C2Cc3cc(C#N)ccc3N(Cc3cncn3C)C2)S(=O)(=O)c2ccccn2)c(=O)n1C (stereo not given) | 90 | 51 | 0 | 350 | 200
5 | COC(=O)NCCCN(C1Cc2cc(C#N)ccc2N(Cc2cncn2C)C1)S(=O)(=O)c1cn(C)cn1 (stereo not given) | 100 | 96 | 61 | 19 | 17
6 | COC(=O)N1CCC(CN(C2Cc3cc(C#N)ccc3N(Cc3cncn3C)C2)S(=O)(=O)N(C)C)CC1 (stereo not given) | 58 | 19 | 0 | 1600 | 2400
7 | CCCS(=O)(=O)N(Cc1ccccc1F)C1Cc2cc(C#N)ccc2N(Cc2cncn2C)C1 (stereo not given) | 41 | 16 | 11 | 1200 | 3050
8 | Cn1cncc1CN1CC(N(CC2CCN(C(=O)C3CCCC3)CC2)S(=O)(=O)c2ccccn2)Cc2cc(C#N)ccc21 (stereo not given) | 100 | 39 | 94 | 58 | 50
9 | Cn1cnc(CN2CC(N(Cc3ccc(C(F)(F)F)o3)S(=O)(=O)c3cn(C)cn3)Cc3cc(-c4ccccc4)ccc32)c1 (stereo not given) | 88 | 46 | 0 | 4600 | 3500
10 | CC(C)OC(=O)N1CCC(CN(C2Cc3cc(-c4ccccc4)ccc3N(Cc3cn(C)cn3)C2)S(=O)(=O)c2cn(C)cn2)CC1 (stereo not given) | 32 | 0 | 0 | 450 | 350
11 | Cc1oncc1S(=O)(=O)N(CC(=O)NC(C)(C)C)C1Cc2cc(C#N)ccc2N(Cc2cncn2C)C1 (stereo not given) | 3 | 0 | 0 | > 5000 | > 5000
12 | COc1ccc(S(=O)(=O)N(Cc2ccc(S(C)(=O)=O)cc2)C2Cc3cc(C#N)ccc3N(Cc3cncn3C)C2)cc1 (stereo not given) | 97 | 83 | 17 | 185 | 340
13 | Cn1cnc(S(=O)(=O)N(CCc2ccc(F)cc2)C2Cc3cc(C#N)ccc3N(Cc3cncn3C)C2)c1 (stereo not given) | 100 | 95 | 42 | 50 | 65
14 | COC(=O)c1ccnc(CN(C2Cc3cc(C#N)ccc3N(Cc3cncn3C)C2)S(=O)(=O)c2cn(C)cn2)c1 (stereo not given) | 100 | 98 | 46 | 620 | 163
15 | Cn1cncc1CN1CC(N(CCNC(=O)OC(C)(C)C)S(=O)(=O)c2ccccn2)Cc2cc(C#N)ccc21 (stereo not given) | 91 | 48 | 9 | 230 | 240
16 | Cn1cncc1CN1CC(N(CC2CCN(C(=O)CNC(=O)OC(C)(C)C)CC2)S(=O)(=O)c2ccccn2)Cc2cc(C#N)ccc21 (stereo not given) | 88 | 15 | 37 | 750 | 690
17 | CSCCC(=O)N(Cc1ccccc1F)C1Cc2cc(C#N)ccc2N(Cc2cncn2C)C1 (stereo not given) | 52 | 9 | 0 | 270 | 450
18 | Cn1cnc(S(=O)(=O)N2CCC(CN(C3Cc4cc(C#N)ccc4N(Cc4cncn4C)C3)S(=O)(=O)c3ccccn3)CC2)c1 (stereo not given) | 92 | 20 | 60 | 700 | 650
19 | Cn1cnc(CN2CC(N(CC(=O)NC(C)(C)C)S(=O)(=O)c3ccccn3)Cc3cc(-c4ccccc4)ccc32)c1 (stereo not given) | 11 | 6 | 6 | > 5000 | 3000
20 | Cc1noc(C)c1CN(C1Cc2cc(C#N)ccc2N(Cc2cncn2C)C1)S(=O)(=O)c1cn(C)cn1 (stereo not given) | 100 | 98 | 46 | 25 | < 20
21 | Cn1cncc1CN1CC(N(Cc2ccccc2C(F)(F)F)S(=O)(=O)c2ccccn2)Cc2cc(C#N)ccc21 (stereo not given) | 91 | 38 | 0 | 650 | 3000

Row | Compound | inhibition (Plasmodium falciparum [1]) [%] | inhibition (Plasmodium falciparum [2]) [%] | inhibition (Plasmodium falciparum [3]) [%] | EC50 (Plasmodium falciparum [4]) [nM] | EC50 (Plasmodium falciparum [5]) [nM]
22 | COCCCN(C1Cc2cc(C#N)ccc2N(Cc2cncn2C)C1)S(=O)(=O)c1ccccn1 (stereo not given) | 93 | 64 | 18 | 230 | 1000
23 | COC(=O)N1CCC(CN(C2Cc3cc(C#N)ccc3N(S(=O)(=O)c3cncn3C)C2)S(=O)(=O)c2ccccn2)CC1 (stereo not given) | 0 | 0 | 0 | > 5000 | 3200
24 | CCN(CCCCN(C1Cc2cc(C#N)ccc2N(Cc2cncn2C)C1)S(=O)(=O)c1ccccn1)C(=O)OC(C)(C)C (stereo not given) | 92 | 52 | 6 | 1250 | 2600
25 | Cn1cncc1CN1CC(N(CC2CCN(C(=O)N3CCCC3)CC2)S(=O)(=O)c2ccccn2)Cc2cc(C#N)ccc21 (stereo not given) | 99 | 31 | 91 | 35 | 65
26 | COC(=O)N1CCC(CN(C2Cc3cc(C#N)ccc3N(Cc3cncn3C)C2)S(=O)(=O)c2ccccc2Cl)CC1 (stereo not given) | 97 | 80 | 24 | 55 | 70
27 | Cn1cncc1CN1CC(N(CCOc2cccc3c2OCCO3)S(=O)(=O)c2ccccn2)Cc2cc(C#N)ccc21 (stereo not given) | 88 | 41 | 10 | 810 | 1450
28 | Cn1cncc1CN1CC(N(CCN)S(=O)(=O)c2ccccn2)Cc2cc(C#N)ccc21 (stereo not given) | 65 | 11 | 6 | 2700 | > 5000
29 | COC(=O)N1CCC(CN(C2Cc3cc(C#N)ccc3N(Cc3cncn3C)C2)S(=O)(=O)c2cccc3nsnc23)CC1 (stereo not given) | 98 | 84 | 20 | 140 | 160
30 | COC(=O)N1CCC(CN(C2Cc3cc(C#N)ccc3N(Cc3cncn3C)C2)S(=O)(=O)c2ccc(C(=O)O)o2)CC1 (stereo not given) | 89 | 49 | 5 | > 5000 | 675
31 | C/C=C/C=C\C=C\CN(C1Cc2cc(C#N)ccc2N(Cc2cncn2C)C1)S(=O)(=O)c1ccccn1 (stereo not given) | 98 | 87 | 32 | 700 | 700
32 | Cn1cncc1CN1CC(N(CCCCNC(=O)OC(C)(C)C)S(=O)(=O)c2ccccn2)Cc2cc(C#N)ccc21 (stereo not given) | 97 | 80 | 24 | 250 | 375
33 | COC(=O)N1CCC(CN(C2Cc3cc(C#N)ccc3N(Cc3cncn3C)C2)S(=O)(=O)c2cccc(F)c2)CC1 (stereo not given) | 93 | 86 | 39 | 90 | 150
34 | CCCS(=O)(=O)N(CC1CCN(C(=O)OC)CC1)C1Cc2cc(C#N)ccc2N(Cc2cncn2C)C1 (stereo not given) | 55 | 22 | 1 | 1100 | 1800
35 | Cn1cnc(S(=O)(=O)N(CCCCON2C(=O)c3ccccc3C2=O)C2Cc3cc(C#N)ccc3N(Cc3cncn3C)C2)c1 (stereo not given) | 99 | 96 | 57 | 140 | 100
36 | Cn1cncc1CN1CC(N(Cc2ccccc2F)C(=O)C2CC2)Cc2cc(C#N)ccc21 (stereo not given) | 33 | 0 | 0 | 950 | 2000
37 | Cn1cnc(S(=O)(=O)N(CC(=O)NC(C)(C)C)C2Cc3cc(C(=O)NC4CCCCC4)ccc3N(Cc3cncn3C)C2)c1 (stereo not given) | 66 | 17 | 5 | 2800 | 2300
38 | Cn1cncc1CN1CC(N(Cc2cccc3nsnc23)S(=O)(=O)c2ccccn2)Cc2cc(C#N)ccc21 (stereo not given) | 85 | 31 | 12 | 175 | 98
39 | Cn1cnc(S(=O)(=O)N(CCN2CCCC2=O)C2Cc3cc(C#N)ccc3N(Cc3cncn3C)C2)c1 (stereo not given) | 99 | 65 | 0 | 87 | 60
40 | Cn1cnc(S(=O)(=O)N(CC(=O)O)C2Cc3cc(C#N)ccc3N(Cc3cncn3C)C2)c1 (stereo not given) | 97 | 81 | 19 | 125 | 400
41 | C=C(C)C(=O)N1CCC(CN(C2Cc3cc(C#N)ccc3N(Cc3cncn3C)C2)S(=O)(=O)c2ccccn2)CC1 (stereo not given) | 100 | 31 | 92 | 50 | 60
